Experimental data from ChEMBL document CHEMBL5247578, “Effective synthesis of benzimidazoles-imidazo[1,2-a]pyrazine conjugates: A comparative study of mono-and bis-benzimidazoles for antitumor activity” (Eur J Med Chem, 2019).

Experiments:
[1] = system: Calf thymus DNA; experiment: Displacement of ethidium bromide from calf thymus DNA assessed as quenching constant upto 85 uM by fluorescence based spectroscopic analysis; assay type: nucleic-acid assay; details: Bos taurus
[2] = system: Calf thymus DNA; experiment: Binding affinity to calf thymus DNA assessed as DNA intercalation by measuring change in melting temperature at 10 uM by thermal denaturation assay; assay type: nucleic-acid assay; details: Bos taurus
[3] = system: HEK293; experiment: Cytotoxicity against human HEK293 cells assessed as reduction in cell viability at 0.00001 M incubated for 48 hrs by MTT colorimetric assay relative to control; assay type: toxicity, cell-based; details: hek293, 48 h, 10 µM
[4] = system: RPMI-8226; experiment: Antiproliferative activity against human RPMI-8226 cells assessed as cell growth at 0.00000001 M incubated for 48 hrs by SRB assay relative to control; assay type: functional; details: dose 10 nM, read-out: Activity
[5] = system: SF-539; experiment: Antiproliferative activity against human SF-539 cells assessed as cell growth at 0.00000001 M incubated for 48 hrs by SRB assay relative to control; assay type: functional; details: dose 10 nM, read-out: Activity
[6] = system: Malme-3M; experiment: Antiproliferative activity against human Malme-3M cells assessed as cell growth at 0.00000001 M incubated for 48 hrs by SRB assay relative to control; assay type: functional; details: dose 10 nM, read-out: Activity
[7] = system: NCI-H522; experiment: Antiproliferative activity against human NCI-H522 cells assessed as cell growth inhibition by measuring lethal concentration incubated for 48 hrs by sulforhodamine B assay; assay type: functional; details: read-out: LC50 (the source's name)
[8] = system: NCI-H226; experiment: Antiproliferative activity against human NCI-H226 cells assessed as cell growth inhibition by measuring lethal concentration incubated for 48 hrs by sulforhodamine B assay; assay type: functional; details: read-out: LC50 (the source's name)
[9] = system: MDA-MB-468; experiment: Growth inhibition against human MDA-MB-468 cells assessed as total growth inhibitory concentration incubated for 48 hrs by sulforhodamine B assay; assay type: functional
[10] = system: SNB-75; experiment: Growth inhibition against human SNB-75 cells assessed as total growth inhibitory concentration incubated for 48 hrs by sulforhodamine B assay; assay type: functional
[11] = system: NCI-H460; experiment: Growth inhibition against human NCI-H460 cells assessed as total growth inhibitory concentration incubated for 48 hrs by sulforhodamine B assay; assay type: functional
[12] = system: SR; experiment: Growth inhibition against human SR cells assessed as total growth inhibitory concentration incubated for 48 hrs by sulforhodamine B assay; assay type: functional
[13] = system: CCRF-CEM; experiment: Growth inhibition against human CCRF-CEM cells assessed as total growth inhibitory concentration incubated for 48 hrs by sulforhodamine B assay; assay type: functional
[14] = system: CAKI-1; experiment: Growth inhibition against human CAKI-1 cells incubated for 48 hrs by sulforhodamine B assay; assay type: functional
[15] = system: OVCAR-3; experiment: Growth inhibition against human OVCAR-3 cells incubated for 48 hrs by sulforhodamine B assay; assay type: functional
[16] = system: IGROV-1; experiment: Growth inhibition against human IGROV-1 cells incubated for 48 hrs by sulforhodamine B assay; assay type: functional
[17] = system: UACC-62; experiment: Growth inhibition against human UACC-62 cells incubated for 48 hrs by sulforhodamine B assay; assay type: functional
[18] = system: HCT-15; experiment: Growth inhibition against human HCT-15 cells incubated for 48 hrs by sulforhodamine B assay; assay type: functional
[19] = system: COLO 205; experiment: Growth inhibition against human COLO 205 cells incubated for 48 hrs by sulforhodamine B assay; assay type: functional
[20] = system: HOP-92; experiment: Antiproliferative activity against human HOP-92 cells assessed as cell growth at 0.0000001 M incubated for 48 hrs by SRB assay relative to control; assay type: functional; details: dose 100 nM, read-out: Activity
Procedure, shortened: (§1)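 NCI-60 five-dose screen (10^-4 to 10^-8 M). Cells grown in RPMI 1640 with 5% FBS and 2 mM L-glutamine, plated at 5,000-40,000 cells/well and preincubated 24 h. Drug given from DMSO stock, then 48 h at 37 °C, 5% CO2. For adherent lines, cells fixed with cold TCA, SRB-stained and read at 515 nm. Percent growth taken against time-zero and untreated control.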

[21] = system: NCI-H322M; experiment: Antiproliferative activity against human NCI-H322M cells assessed as cell growth at 0.0000001 M incubated for 48 hrs by SRB assay relative to control; assay type: functional; details: dose 100 nM, read-out: Activity
[22] = system: NCI/ADR-RES; experiment: Antiproliferative activity against human NCI/ADR-RES cells assessed as cell growth at 0.0000001 M incubated for 48 hrs by SRB assay relative to control; assay type: functional; details: dose 100 nM, read-out: Activity
[23] = system: CCRF-CEM; experiment: Antiproliferative activity against human CCRF-CEM cells assessed as cell growth at 0.000001 M incubated for 48 hrs by SRB assay relative to control; assay type: functional; details: read-out: Activity
Procedure, shortened: (§2)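 NCI-60 five-dose screen over 10^-4–10^-8 M (10-fold dilutions). Cells grown in RPMI 1640 with 5% FBS and 2 mM L-glutamine, seeded at 5,000–40,000 cells/well and preincubated 24 h. Drug from DMSO stock, 48 h at 37 °C, 5% CO2. Adherent cells TCA-fixed and stained with 0.4% SRB; A515 read. Percent growth = (Ti−Tz)/(C−Tz)×100, or (Ti−Tz)/Tz×100 when Ti<Tz.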

[24] = system: U-251; experiment: Antiproliferative activity against human U-251 cells assessed as cell growth at 0.000001 M incubated for 48 hrs by SRB assay relative to control; assay type: functional; details: read-out: Activity
[25] = system: SK-MEL-28; experiment: Antiproliferative activity against human SK-MEL-28 cells assessed as cell growth at 0.000001 M incubated for 48 hrs by SRB assay relative to control; assay type: functional; details: read-out: Activity
[26] = system: CCRF-CEM; experiment: Antiproliferative activity against human CCRF-CEM cells assessed as cell growth at 0.00001 M incubated for 48 hrs by SRB assay relative to control; assay type: functional; details: read-out: Activity; procedure, shortened: as §2
[27] = system: HCC 2998; experiment: Antiproliferative activity against human HCC 2998 cells assessed as cell growth at 0.00001 M incubated for 48 hrs by SRB assay relative to control; assay type: functional; details: read-out: Activity; procedure, shortened: as §1
[28] = system: SN12C; experiment: Antiproliferative activity against human SN12C cells assessed as cell growth at 0.00001 M incubated for 48 hrs by SRB assay relative to control; assay type: functional; details: read-out: Activity
[29] = system: NCI-H23; experiment: Antiproliferative activity against human NCI-H23 cells assessed as cell growth at 0.0001 M incubated for 48 hrs by SRB assay relative to control; assay type: functional; details: read-out: Activity
[30] = system: COLO 205; experiment: Antiproliferative activity against human COLO 205 cells assessed as cell growth at 0.0001 M incubated for 48 hrs by SRB assay relative to control; assay type: functional; details: read-out: Activity; procedure, shortened: as §2
[31] = system: HCC 2998; experiment: Antiproliferative activity against human HCC 2998 cells assessed as cell growth at 0.0001 M incubated for 48 hrs by SRB assay relative to control; assay type: functional; details: read-out: Activity; procedure, shortened: as §1
[32] = system: UACC-62; experiment: Antiproliferative activity against human UACC-62 cells assessed as cell growth at 0.0001 M incubated for 48 hrs by SRB assay relative to control; assay type: functional; details: read-out: Activity
[33] = system: OVCAR-5; experiment: Antiproliferative activity against human OVCAR-5 cells assessed as cell growth at 0.0001 M incubated for 48 hrs by SRB assay relative to control; assay type: functional; details: read-out: Activity

Row | Compound | Kq [1] | ΔTm [2] [°C] | Activity [3] [%] | growth at 0.01 µM [4] [%] | growth at 0.01 µM [5] [%] | growth at 0.01 µM [6] [%] | CC50 [7] [µM] | CC50 [8] [µM] | TGI [9] [µM] | TGI [10] [µM] | TGI [11] [µM] | TGI [12] [µM] | TGI [13] [µM] | GI50 [14] [µM] | GI50 [15] [µM] | GI50 [16] [µM] | GI50 [17] [µM] | GI50 [18] [µM] | GI50 [19] [µM] | growth at 0.1 µM [20] [%] | other results
1 | COc1ccc(-c2cn3ccnc3c(-c3ccc4ncn(C5CCCCC5)c4c3)n2)cc1 | 0.82 10^12/M/s | 22 | 16.51 | 104 | 87 | 100 | > 100 | > 100 | > 100 | > 100 | > 100 | > 100 | > 100 | 0.757 | 0.411 | 0.921 | 0.434 | 0.722 | 2.22 | 94 | growth at 0.1 µM [21]: 90%; growth at 0.1 µM [22]: 94%; growth at 1 µM [23]: 59%; growth at 1 µM [24]: 69%; growth at 1 µM [25]: 58%; growth at 10 µM [26]: 16%; growth at 10 µM [27]: 9%; growth at 10 µM [28]: 16%; growth at 100 µM [29]: 22%; growth at 100 µM [30]: -5%; growth at 100 µM [31]: 20%; growth at 100 µM [32]: 8%; growth at 100 µM [33]: 56%
2 | c1ccc(Cn2cnc3ccc(-c4nc(-c5ccc6c(c5)ncn6C5CCCCC5)cn5ccnc45)cc32)cc1 | 0.74 10^12/M/s | 12 | 14.53 | 108 | 88 | 92 | > 100 | > 100 | 4.43 | 2.89 | 5.66 | > 100 | > 100 | 2.45 | 2.27 | 2.14 | 1.98 | 1.57 | 1.88 | 98 | growth at 0.1 µM [21]: 91%; growth at 0.1 µM [22]: 97%; growth at 1 µM [23]: 72%; growth at 1 µM [24]: 83%; growth at 1 µM [25]: 87%; growth at 10 µM [26]: 8%; growth at 10 µM [27]: -92%; growth at 10 µM [28]: -32%; growth at 100 µM [29]: -79%; growth at 100 µM [30]: -39%; growth at 100 µM [31]: -89%; growth at 100 µM [32]: 9%; growth at 100 µM [33]: 21%
